Here are results for two molecules from ChEMBL document CHEMBL4732059, “Structure-guided modification of isoxazole-type FXR agonists: Identification of a potent and orally bioavailable FXR modulator” (Eur J Med Chem, 2021).

SMILES strings stand for the structures. The source made the active and inactive calls. The rule behind the calls is not given here.

Series [1] is described as follows: Half life in C57BL/6J mouse at 20 mg/kg, po measured upto 24 hrs by LC-MS analysis. The class given is ADME, organism-based. The settings on record: in vivo. The method in brief:
(§1)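 Male C57BL/6J mice (22–24 g, n = 5), single oral dose 20 mg/kg in 0.5% CMC-Na PBS. Plasma sampled at 0.25, 0.5, 1, 2, 4, 8, 12 and 24 h, centrifuged, and supernatant analysed by LC-MS/MS in positive ion mode. Parameters from noncompartmental analysis; mean ± SD, n = 5.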

Series [2] is described as follows: AUC (0 to t) in C57BL/6J mouse at 20 mg/kg, po measured upto 24 hrs by LC-MS analysis. The class given is ADME, organism-based. Details: route oral, dose 20 mg/kg, time <=24. Conditions: in vivo. The method in brief: as §1
Series [3] is described as follows: Cmax in C57BL/6J mouse at 20 mg/kg, po measured upto 24 hrs by LC-MS analysis. The class given is ADME, organism-based. Details: route oral, dose 20 mg/kg, time <=24. The settings on record: in vivo. Summed up:
as §1

A short description of series [4]: Tmax in C57BL/6J mouse at 20 mg/kg, po measured upto 24 hrs by LC-MS analysis. The class given is ADME, organism-based. Conditions: in vivo. The method in brief: as §1
Series [5] deals with HepG2. As to the kind of experiment: Upregulation of FXR level in human HepG2 cells at 1 to 10 uM for 16 hrs by Western blot analysis. The class given is functional, cell-based. Conditions: dose 1-10 µM. The method in brief:
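HepG2 cells treated for 16 h, washed, lysed on ice and centrifuged; protein quantified by BCA. Equal protein run on 12% SDS-PAGE and transferred to PVDF. Probed overnight at 4 °C with anti-FXR, […], anti-CYP7A1 or anti-BSEP antibody, then HRP secondary 1 h at 37 °C; ECL detection.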
Background: A western blot detects proteins with antibodies after separation by electrophoresis.

For series [6], the system named is HepG2. As to the kind of experiment: Cytotoxicity against human HepG2 cells assessed as cell viability upto 40 uM after 48 hrs by MTT assay. The settings on record: hepg2, 48 h. The class given is cell-based. Summed up: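 HepG2 cells in DMEM/10% FBS seeded at 1×10⁵/mL and grown 24 h, then exposed to 0.1, 1, 10, 40 and 80 µM for 48 h. MTT (5 mg/mL stock) added for 4 h at 37 °C in the dark, formazan dissolved in DMSO, absorbance read at 490 nm; mean ± SD, n = 3.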
(Formazan colour is commonly taken as a measure of viable cells.)

Series [7] concerns the target T1, Bile acid receptor (Homo sapiens) (UniProt Q96RI1).
T1 sequence (whole entry): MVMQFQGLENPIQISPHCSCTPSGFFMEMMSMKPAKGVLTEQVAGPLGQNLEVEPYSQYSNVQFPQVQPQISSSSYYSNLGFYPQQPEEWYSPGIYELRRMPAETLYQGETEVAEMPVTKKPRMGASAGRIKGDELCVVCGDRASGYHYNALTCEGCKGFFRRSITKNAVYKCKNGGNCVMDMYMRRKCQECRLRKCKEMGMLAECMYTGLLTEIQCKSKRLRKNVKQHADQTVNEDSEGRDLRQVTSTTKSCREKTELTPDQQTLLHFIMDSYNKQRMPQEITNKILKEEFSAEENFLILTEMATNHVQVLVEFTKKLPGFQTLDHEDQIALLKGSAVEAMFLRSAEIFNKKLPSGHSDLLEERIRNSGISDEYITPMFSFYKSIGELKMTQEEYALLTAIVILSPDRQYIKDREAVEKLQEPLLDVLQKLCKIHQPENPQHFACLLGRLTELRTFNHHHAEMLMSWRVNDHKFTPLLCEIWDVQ
The series is described as follows: Agonist activity at human FXR in HepG2 cells assessed as nuclear translocation at 1 uM for 16 hrs by immunofluorescence analysis. The settings on record: filed as agonist. The class given is cell-based.

Usually half-life stands for how long it takes for the measured level to halve. The term AUC(0-t) denotes exposure summed from dosing to a finite time, without extrapolation to infinity. By Cmax is commonly meant the highest concentration seen after dosing. By Tmax is commonly meant the time at which the peak concentration occurs.

In series [1], `O=C(O)c1cccc(NC(=O)N2CCC(OCc3c(-c4ccccc4OC(F)(F)F)noc3C3CC3)CC2)c1` had a half-life of 10.6 h. This molecule also yielded an AUC(0-t) at 24 h in series [2] of 36.1 µg·h/mL. For the same molecule, in series [3], the Cmax came out at 2.35 µg/mL. For the same molecule, the Tmax in series [4] was found to be 4.8 h. For the same molecule, the result in the series on HepG2 [5] was Active. Besides, in the series on HepG2 [6], the Activity entry was “Non-Toxic”.

Take `CC(C)c1onc(-c2c(Cl)cccc2Cl)c1COc1ccc(/C=C/c2cccc(C(=O)O)c2)c(Cl)c1`: in series [7], the outcome was Active. Also, the Activity result in the series with HepG2 [6] is listed as “Non-Toxic”.
